# Experimental data from ChEMBL document CHEMBL5338733, “Heterobifunctional Ligase Recruiters Enable pan-Degradation of Inhibitor of Apoptosis Proteins” (J Med Chem, 2023).
# Calls of active or inactive are those of the source. The calls are words filed in the database; no cut-off is given here.
# Legend:
# [1] = target: T1, von Hippel-Lindau disease tumor suppressor/E3 ubiquitin-protein ligase XIAP (Homo sapiens) (UniProt P98170+P40337); experiment: PROTAC activity at VHL/IAP in human MM1.S cells assessed as induction of XIAP degradation at 100 nM incubated for 3 hrs by diaPASEF-based analysis; assay type: cell-based
# How it was run: (§1)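 MM.1S cells treated with DMSO or 0.1 μM for 3 h (four biological replicates); urea lysis, reduction/alkylation, LysC then trypsin digestion, diaPASEF on timsTOF Pro2; label-free quantification, missing values imputed from Gaussian distribution, log2 fold change vs DMSO with limma statistics.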
# [2] = target: T2, von Hippel-Lindau disease tumor suppressor/Baculoviral IAP repeat-containing protein 2 (Homo sapiens) (UniProt Q13490+P40337); experiment: PROTAC activity at VHL/IAP in human MM1.S cells assessed as induction of cIAP1 degradation pretreated for 1 hr with ubiquitin-activating inhibitor, MLN7243 followed by incubation with drug for 3 hrs by western blot analysis; assay type: cell-based
# [3] = target: T1, von Hippel-Lindau disease tumor suppressor/E3 ubiquitin-protein ligase XIAP (Homo sapiens); experiment: PROTAC activity at VHL/IAP in human MM1.S cells assessed as induction of XIAP degradation at 0.1 uM measured after 3 hrs by western blot analysis; assay type: cell-based
# How it was run: (§2)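 Time course in MM.1S cells at 0.1 μM; protein levels at sampled time points by immunoblot (SDS-PAGE, PVDF, ECL) with densitometry.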
# [4] = target: T3, von Hippel-Lindau disease tumor suppressor/IAP (Homo sapiens) (UniProt P98170+Q13489+Q13490+P40337); experiment: PROTAC activity at VHL/IAP in human MM1.S cells assessed as induction of VHL30 degradation incubated for 16 hrs by western blot analysis; assay type: cell-based; conditions: dose 0.0001-1 µM
# How it was run: (§3)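 MM.1S cells treated 16 h at 0.1 or 1 μM (or concentration series); lysed, SDS-PAGE, PVDF immunoblot, ECL; densitometry normalized to loading control and DMSO; average of ≥3 independent experiments, DC50 from n = 4 repeats where derived.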
# [5] = target: T3, von Hippel-Lindau disease tumor suppressor/IAP (Homo sapiens); experiment: PROTAC activity at VHL/IAP in human MM1.S cells assessed as induction of VHL30 degradation at 1 uM incubated for 16 hrs followed by drug wash-out for 72 hrs by western blot analysis; assay type: cell-based
# How it was run: (§4)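 MM.1S cells given a single exposure to 1 μM, then compound washed out and protein followed up to 72 h by immunoblot with densitometry.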
# [6] = target: T4, von Hippel-Lindau disease tumor suppressor/Baculoviral IAP repeat-containing protein 3 (Homo sapiens) (UniProt Q13489+P40337); experiment: PROTAC activity at VHL/IAP in human MM1.S cells assessed as induction of cIAP2 degradation pretreated for 1 hr with ubiquitin-activating inhibitor, MLN7243 followed by incubation with drug for 3 hrs by western blot analysis; assay type: cell-based
# [7] = target: T1, von Hippel-Lindau disease tumor suppressor/E3 ubiquitin-protein ligase XIAP (Homo sapiens); experiment: PROTAC activity at VHL/IAP in human MM1.S cells assessed as induction of XIAP degradation at 1 uM incubated for 16 hrs followed by drug wash-out for 72 hrs by western blot analysis; assay type: cell-based; how it was run: as §4
# [8] = target: T4, von Hippel-Lindau disease tumor suppressor/Baculoviral IAP repeat-containing protein 3 (Homo sapiens); experiment: PROTAC activity at VHL/IAP in human MM1.S cells assessed as induction of cIAP2 degradation incubated for 16 hrs by western blot analysis; assay type: cell-based; how it was run: as §3
# [9] = target: T1, von Hippel-Lindau disease tumor suppressor/E3 ubiquitin-protein ligase XIAP (Homo sapiens); experiment: PROTAC activity at VHL/IAP in human MM1.S cells assessed as induction of XIAP degradation at 1 uM incubated for 16 hrs followed by drug wash-out for 72 hrs and later treated with VHL inhibitor, VH298 by western blot analysis; assay type: cell-based
# [10] = target: T2, von Hippel-Lindau disease tumor suppressor/Baculoviral IAP repeat-containing protein 2 (Homo sapiens); experiment: PROTAC activity at VHL/IAP in human MM1.S cells assessed as induction of cIAP1 degradation at 100 nM incubated for 3 hrs by diaPASEF-based analysis; assay type: cell-based; how it was run: as §1
# [11] = target: T2, von Hippel-Lindau disease tumor suppressor/Baculoviral IAP repeat-containing protein 2 (Homo sapiens); experiment: PROTAC activity at VHL/IAP in human MM1.S cells assessed as induction of cIAP1 degradation at 0.1 uM measured after 3 hrs by western blot analysis; assay type: cell-based; how it was run: as §2
# [12] = target: T2, von Hippel-Lindau disease tumor suppressor/Baculoviral IAP repeat-containing protein 2 (Homo sapiens); experiment: PROTAC activity at VHL/IAP in human MM1.S cells assessed as induction of cIAP1 degradation incubated for 16 hrs by western blot analysis; assay type: cell-based; how it was run: as §3
# [13] = target: T2, von Hippel-Lindau disease tumor suppressor/Baculoviral IAP repeat-containing protein 2 (Homo sapiens); experiment: PROTAC activity at VHL/IAP in human MM1.S cells assessed as induction of cIAP1 degradation pretreated for 1 hr with proteasome inhibitor, MG132 followed by incubation with drug for 3 hrs by western blot analysis; assay type: cell-based
# [14] = target: T2, von Hippel-Lindau disease tumor suppressor/Baculoviral IAP repeat-containing protein 2 (Homo sapiens); experiment: PROTAC activity at VHL/IAP in human MM1.S cells assessed as induction of cIAP1 degradation at 1 uM incubated for 16 hrs followed by drug wash-out for 72 hrs by western blot analysis; assay type: cell-based; how it was run: as §4
# [15] = target: T1, von Hippel-Lindau disease tumor suppressor/E3 ubiquitin-protein ligase XIAP (Homo sapiens); experiment: PROTAC activity at VHL/IAP in human MM1.S cells assessed as induction of XIAP degradation pretreated for 1 hr with proteasome inhibitor, MG132 followed by incubation with drug for 3 hrs by western blot analysis; assay type: cell-based
# [16] = target: T4, von Hippel-Lindau disease tumor suppressor/Baculoviral IAP repeat-containing protein 3 (Homo sapiens); experiment: PROTAC activity at VHL/IAP in human MM1.S cells assessed as induction of cIAP2 degradation pretreated for 1 hr with proteasome inhibitor, MG132 followed by incubation with drug for 3 hrs by western blot analysis; assay type: cell-based
# SU-DHL-6 = experiment: Cytotoxicity against human SU-DHL-6 cells assessed as reduction in cell viability measured after 96 hrs in presence of TNF-alpha by CellTiter-Glo luminescent assay; assay type: functional, cell-based; conditions: SU-DHL-6, 96 h
# How it was run: (§5)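 Cells seeded with compound at indicated concentrations ± TNF-α 1 ng/mL, incubated 96 h at 37 °C; viability by CellTiter-Glo luminescence, normalized to DMSO control; mean ± SD of biological triplicates. NCI-H929 cultured in RPMI-1640/10% FBS with 2-mercaptoethanol and sodium pyruvate; other lines in RPMI-1640/10% FBS, 37 °C, 5% CO2.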
# [17] = target: T3, von Hippel-Lindau disease tumor suppressor/IAP (Homo sapiens); experiment: PROTAC activity at VHL/IAP in cIPA2 knock-out human MM1.S cells assessed as induction of VHL30 degradation at 0.1 uM incubated for 16 hrs by western blot analysis; assay type: cell-based
# How it was run: (§6)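 Cas9-expressing MM.1S cells transduced with sgRNA against cIAP1, cIAP2 or XIAP (control sgRNA luciferase; ≥95% transduction by FACS at 48 h); treated 0.1 μM for 16 h; VHL30 measured by immunoblot (SDS-PAGE, PVDF, ECL) with densitometry.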
# [18] = target: T3, von Hippel-Lindau disease tumor suppressor/IAP (Homo sapiens); experiment: PROTAC activity at VHL/IAP in human MM1.S cells assessed as induction of VHL30 degradation at 0.1 uM measured after 6 hrs by western blot analysis; assay type: cell-based; how it was run: as §2
# NCI-H929 = experiment: Cytotoxicity against human NCI-H929 cells assessed as reduction in cell viability measured after 96 hrs in presence of TNF-alpha by CellTiter-Glo luminescent assay; assay type: functional, cell-based; conditions: NCI-H929, 96 h; how it was run: as §5
# [19] = target: T1, von Hippel-Lindau disease tumor suppressor/E3 ubiquitin-protein ligase XIAP (Homo sapiens); experiment: PROTAC activity at VHL/IAP in human MM1.S cells assessed as induction of XIAP degradation incubated for 16 hrs by western blot analysis; assay type: cell-based; how it was run: as §3
# [20] = target: T4, von Hippel-Lindau disease tumor suppressor/Baculoviral IAP repeat-containing protein 3 (Homo sapiens); experiment: PROTAC activity at VHL/IAP in human MM1.S cells assessed as induction of cIAP2 degradation at 0.1 uM measured after 3 hrs by western blot analysis; assay type: cell-based; how it was run: as §2
# [21] = target: T3, von Hippel-Lindau disease tumor suppressor/IAP (Homo sapiens); experiment: PROTAC activity at VHL/IAP in XIAP knock-out human MM1.S cells assessed as induction of VHL30 degradation at 0.1 uM incubated for 16 hrs by western blot analysis; assay type: cell-based; how it was run: as §6
# [22] = target: T4, von Hippel-Lindau disease tumor suppressor/Baculoviral IAP repeat-containing protein 3 (Homo sapiens); experiment: PROTAC activity at VHL/IAP in human MM1.S cells assessed as induction of cIAP2 degradation at 1 uM incubated for 16 hrs followed by drug wash-out for 72 hrs by western blot analysis; assay type: cell-based; how it was run: as §4
# [23] = target: T3, von Hippel-Lindau disease tumor suppressor/IAP (Homo sapiens); experiment: PROTAC activity at VHL/IAP in cIPA1 knock-out human MM1.S cells assessed as induction of VHL30 degradation at 0.1 uM incubated for 16 hrs by western blot analysis; assay type: cell-based; how it was run: as §6
# [24] = target: T3, von Hippel-Lindau disease tumor suppressor/IAP (Homo sapiens); experiment: PROTAC activity at VHL/IAP in human MM1.S cells assessed as induction of VHL19 degradation at 1 uM incubated for 16 hrs followed by drug wash-out for 72 hrs by western blot analysis; assay type: cell-based; how it was run: as §4
# [25] = target: T1, von Hippel-Lindau disease tumor suppressor/E3 ubiquitin-protein ligase XIAP (Homo sapiens); experiment: PROTAC activity at VHL/IAP in human MM1.S cells assessed as induction of XIAP degradation pretreated for 1 hr with ubiquitin-activating inhibitor, MLN7243 followed by incubation with drug for 3 hrs by western blot analysis; assay type: cell-based
# T4 sequence (P40337 whole entry, looked up): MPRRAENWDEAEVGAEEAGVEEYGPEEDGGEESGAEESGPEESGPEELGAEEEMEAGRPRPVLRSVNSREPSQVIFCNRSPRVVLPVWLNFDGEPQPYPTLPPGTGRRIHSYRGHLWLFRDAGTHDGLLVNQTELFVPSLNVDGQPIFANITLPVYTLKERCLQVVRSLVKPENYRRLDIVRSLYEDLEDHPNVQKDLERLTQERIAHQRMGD
# T4 sequence (Q13489 whole entry, looked up): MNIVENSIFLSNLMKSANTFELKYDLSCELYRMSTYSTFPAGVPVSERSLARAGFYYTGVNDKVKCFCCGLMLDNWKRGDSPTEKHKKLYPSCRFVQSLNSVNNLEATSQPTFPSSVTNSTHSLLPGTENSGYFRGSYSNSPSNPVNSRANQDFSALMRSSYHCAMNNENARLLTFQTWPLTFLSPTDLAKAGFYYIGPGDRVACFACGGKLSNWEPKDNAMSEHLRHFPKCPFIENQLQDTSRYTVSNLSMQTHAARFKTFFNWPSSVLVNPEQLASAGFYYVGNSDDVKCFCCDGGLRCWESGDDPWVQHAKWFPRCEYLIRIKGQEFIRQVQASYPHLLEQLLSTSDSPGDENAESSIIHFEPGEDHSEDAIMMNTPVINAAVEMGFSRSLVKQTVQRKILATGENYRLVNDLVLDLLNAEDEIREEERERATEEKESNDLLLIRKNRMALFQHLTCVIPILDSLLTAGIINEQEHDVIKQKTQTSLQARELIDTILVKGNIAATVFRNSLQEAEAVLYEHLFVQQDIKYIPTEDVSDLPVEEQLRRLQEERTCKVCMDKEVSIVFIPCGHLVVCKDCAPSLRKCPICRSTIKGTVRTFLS
# T1 sequence (P40337 whole entry, looked up): as the sequence (P40337 whole entry, looked up) above
# T1 sequence (P98170 whole entry, looked up): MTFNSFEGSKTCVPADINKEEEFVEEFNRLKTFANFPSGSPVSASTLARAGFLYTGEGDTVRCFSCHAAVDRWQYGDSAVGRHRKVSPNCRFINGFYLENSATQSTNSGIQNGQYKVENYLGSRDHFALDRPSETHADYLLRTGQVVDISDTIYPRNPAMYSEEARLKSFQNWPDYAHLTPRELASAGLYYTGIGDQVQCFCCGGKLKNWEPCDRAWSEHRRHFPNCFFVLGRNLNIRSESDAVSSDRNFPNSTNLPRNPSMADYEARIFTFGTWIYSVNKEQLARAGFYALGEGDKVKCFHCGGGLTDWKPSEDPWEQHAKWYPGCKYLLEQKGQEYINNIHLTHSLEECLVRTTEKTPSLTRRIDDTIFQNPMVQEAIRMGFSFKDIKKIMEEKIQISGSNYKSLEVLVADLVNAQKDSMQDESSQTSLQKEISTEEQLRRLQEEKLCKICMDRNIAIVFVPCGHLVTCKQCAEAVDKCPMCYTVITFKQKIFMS
# T3 sequence (P40337 whole entry, looked up): as the sequence (P40337 whole entry, looked up) above
# T3 sequence (P98170 whole entry, looked up): as the sequence (P98170 whole entry, looked up) above
# T3 sequence (Q13489 whole entry, looked up): as the sequence (Q13489 whole entry, looked up) above
# T3 sequence (Q13490 whole entry, looked up): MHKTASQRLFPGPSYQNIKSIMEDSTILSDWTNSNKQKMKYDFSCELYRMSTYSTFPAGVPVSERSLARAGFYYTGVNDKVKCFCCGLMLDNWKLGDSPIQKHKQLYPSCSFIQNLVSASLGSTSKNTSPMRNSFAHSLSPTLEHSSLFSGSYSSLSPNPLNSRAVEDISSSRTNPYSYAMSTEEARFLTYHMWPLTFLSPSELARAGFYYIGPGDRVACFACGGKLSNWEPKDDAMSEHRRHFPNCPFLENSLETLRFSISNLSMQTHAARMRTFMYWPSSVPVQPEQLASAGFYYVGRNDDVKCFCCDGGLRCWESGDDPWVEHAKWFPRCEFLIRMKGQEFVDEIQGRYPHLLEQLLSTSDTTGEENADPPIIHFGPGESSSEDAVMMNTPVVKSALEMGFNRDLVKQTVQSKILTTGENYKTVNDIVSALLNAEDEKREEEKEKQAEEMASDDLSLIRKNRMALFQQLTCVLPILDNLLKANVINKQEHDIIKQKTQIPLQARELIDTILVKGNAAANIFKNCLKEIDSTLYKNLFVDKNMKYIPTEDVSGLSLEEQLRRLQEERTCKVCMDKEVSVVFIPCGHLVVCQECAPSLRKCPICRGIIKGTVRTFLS
# T2 sequence (P40337 whole entry, looked up): as the sequence (P40337 whole entry, looked up) above
# T2 sequence (Q13490 whole entry, looked up): as the sequence (Q13490 whole entry, looked up) above
smiles,measurement,setting,value
CN[C@@H](C)C(=O)N[C@H](C(=O)N1C[C@@H](Oc2cccc(OCCCCC(=O)N[C@H](C(=O)N3C[C@H](O)C[C@H]3C(=O)N[C@@H](C)c3ccc(-c4scnc4C)cc3)C(C)(C)C)c2)C[C@H]1C(=O)N[C@@H]1CCCc2ccccc21)C1CCCCC1,Activity,[1],Active
same,Activity,[2],inactive
same,Activity,[3],100%
same,Activity,[4],Dose-Dependent Effect
same,Activity,[5],inactive
same,Activity,[6],inactive
same,Activity,[7],Active
same,Activity,[8],Dose-Dependent Effect
same,Activity,[9],inactive
same,Activity,[10],Active
same,Activity,[11],100%
same,Activity,[12],Dose-Dependent Effect
same,Activity,[13],inactive
same,Activity,[14],Active
same,Activity,[15],inactive
same,Activity,[16],inactive
same,IC50,SU-DHL-6,1.6 nM
same,Activity,[17],Active
same,Activity,[18],Active
same,IC50,NCI-H929,8 nM
same,Activity,[19],Dose-Dependent Effect
same,Activity,[20],100%
same,Activity,[21],Active
same,Activity,[22],Active
same,Activity,[23],Active
same,Activity,[24],inactive
same,Activity,[25],inactive
